Bioassay records from PubChem BioAssay.
Compounds with a hit are over-represented: about 2.7% of the library has one in this group of screens.
OX1R antag-1 = human HCRTR1 antagonism; CHO/OX1R cells, Fluo-8 calcium fluorescence, orexin A; inhibition, % at 5 µM; 330,000 compounds, 0.43% hits; AID 434989;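 active = inhibition above its plate's threshold, mean inhibition of all tested compounds on the plate plus 3 SD, cut at about 37% in these data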;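 note: 0% = orexin A challenge wells and 100% = SB-334867-A antagonist wells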
OX1R antag-2 = OX1R (human) antagonism. O43613. 330,000 compounds, 1.8% hits. OX1R-expressing cells, FRET antagonist read-out. AID 485270. inhibition, % at 6.6 µM; in the data active = inhibition mostly above about 38%, no sharp cut-off; inactive = mostly below about 40%;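 note: 0% = agonist challenge alone and 100% = reference antagonist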
CHO parental Ca = counter-screen: ATP calcium response change in parental CHO cells; parental CHO-K1, ATP-induced calcium, Fluo-8 fluorescence; 330,000 compounds, 0.63% hits; inhibition, % at 5.6 µM;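 active = inhibition above that plate's mean sample inhibition plus 3 SD, cut at about 26% in these data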;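 note: 0% = ATP-challenged DMSO wells and 100% = DMSO wells without ATP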
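Assay system: parental CHO cells; Read-out basis: percent inhibition of ATP-evoked calcium rise, normalized to controls; Benchmarks: ATP and no-ATP DMSO wells; Compound dosing: single nominal dose of 5.6 µM per compound; Signal: Fluo-8 calcium dye fluorescence; Also added: ATP as calcium-mobilizing challenge; Repeats: singlicate.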
OXTR potentiate = potentiates the human oxytocin receptor response; P30559; CHO-OTR cells, Fluo-8 calcium fluorescence, potentiator mode; 0% = oxytocin EC15, 100% = EC100; activation, % at 3 µM; 320,000 compounds, 0.061% hits; AID 2445;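 active = activation above that plate's cutoff, the mean activation of tested compounds plus 3 SD, cut at about 6.6% in these data, passing the limit was not always enough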;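 note: 100% uses oxytocin at 75 nM as the full agonist control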
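Assay system: CHO-OTR cells, human receptor / Also added: oxytocin at about EC15, sub-maximal agonist stimulus / Dosing: single dose, 3.0 µM nominal final compound concentration / Incubation: 6 min pre-incubation, 100 s read / Technique: Fluo-8 calcium dye fluorescence / Read-out: % activation vs EC15 and EC100 oxytocin / Benchmarks: EC15 oxytocin low, 75 nM oxytocin high / Replicates: singlicate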
OXTR agonist = agonists of human oxytocin receptor; P30559; 320,000 compounds, 0.32% hits; activation, % at 3 µM; AID 2435; CHO-OTR cells, Fluo-8 calcium fluorescence; normalized: DMSO 0%, oxytocin 100%;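 active = activation above the mean of all tested compounds plus 3 SD, cutoff set per screening run, cut at about 20% in these data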;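 note: peak over basal fluorescence ratio from a 100 s FLIPR kinetic read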
V1aR counter = activates human V1a receptor in oxytocin agonist counter-screen; CHO-V1R cells, Fluo-8 calcium fluorescence, agonist mode; 0% DMSO, 100% 3 nM vasopressin; P37288; activation, % at 3 µM; AID 2797; 320,000 compounds, 0.25% hits;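 active = activation above the mean activation of all tested compounds plus 3 SD, per screening run, cut at about 20% in these data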;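 note: signal is peak over basal fluorescence ratio across a 100 second FLIPR read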
Target sequence (P37288 whole entry, looked up): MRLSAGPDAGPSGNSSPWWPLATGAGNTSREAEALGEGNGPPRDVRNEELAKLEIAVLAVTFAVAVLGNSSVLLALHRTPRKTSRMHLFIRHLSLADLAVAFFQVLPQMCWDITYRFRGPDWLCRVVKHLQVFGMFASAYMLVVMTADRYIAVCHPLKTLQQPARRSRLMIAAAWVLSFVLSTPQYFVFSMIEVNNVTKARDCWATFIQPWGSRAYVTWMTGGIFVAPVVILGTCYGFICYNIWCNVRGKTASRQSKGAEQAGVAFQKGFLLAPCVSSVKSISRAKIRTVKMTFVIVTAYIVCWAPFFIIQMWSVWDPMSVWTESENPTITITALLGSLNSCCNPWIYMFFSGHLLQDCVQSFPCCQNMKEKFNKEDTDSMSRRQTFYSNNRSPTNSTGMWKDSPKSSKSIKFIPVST
* = called active by the depositor.

Cc1ccc([C@@H]2CC=C(C(=O)O)[C@H](c3ccc(F)cc3)N2S(=O)(=O)c2ccc(C)cc2)cc1 was read as OX1R antag-1 1, OX1R antag-2 70*, CHO parental Ca -16, OXTR potentiate -23, OXTR agonist -1 and V1aR counter 2.
COc1cc(OC)cc(-c2cc(N)n(S(=O)(=O)c3cccc4nsnc34)n2)c1 was read as OX1R antag-1 16, OX1R antag-2 49*, CHO parental Ca 4, OXTR potentiate -9, OXTR agonist -2 and V1aR counter 0.
For COc1ccc(CN(C2CC2)S(=O)(=O)c2ccccc2Br)cc1 the results were OX1R antag-1 -14, OX1R antag-2 18 and CHO parental Ca -17.
For Cn1cc(/C=C(\NC(=O)c2ccccc2Cl)C(=O)NCCCn2ccnc2)c2ccccc21 the results were OX1R antag-1 -23, OX1R antag-2 14, CHO parental Ca -18, OXTR potentiate -6, OXTR agonist -1 and V1aR counter 1.
Screening NNC(=S)Nc1cccc(-c2n[nH]c(=S)o2)c1 returned OX1R antag-1 -11, OX1R antag-2 8, CHO parental Ca -7, OXTR potentiate -6, OXTR agonist 0 and V1aR counter 0.
Screening CC(C(=O)NCCSCc1cccc(Cl)c1)N(c1ccccc1)S(C)(=O)=O (stereo unspecified) returned OX1R antag-1 -24, OX1R antag-2 6, CHO parental Ca -13, OXTR potentiate -16, OXTR agonist -1 and V1aR counter 1.
[O-][n+]1c2c(c3c4non(O)c4ccc31)CCCC2 was read as OX1R antag-1 24, OX1R antag-2 54*, CHO parental Ca 6, OXTR potentiate -14, OXTR agonist 13 and V1aR counter 8.
Screening Cc1cc(-n2c(=O)c(C#N)cc3c(=O)n4cccc(C)c4nc32)no1 returned OX1R antag-1 -5, OX1R antag-2 36, CHO parental Ca -4, OXTR potentiate -8, OXTR agonist 1 and V1aR counter 0.
Screening C=CCNC(=S)Nc1c(N)n(C)c(=O)n(C)c1=O returned OX1R antag-1 -10, OX1R antag-2 6, CHO parental Ca -1, OXTR potentiate -20, OXTR agonist 1 and V1aR counter 1.
For COc1ccc(CNC(=O)c2ccc(N3CCC4(CC3)CC(c3ccc(Cl)cc3)=NO4)c(NC(=O)Cc3ccc(F)cc3)c2)cc1 the results were OX1R antag-1 1, OX1R antag-2 5, CHO parental Ca -5, OXTR potentiate -2, OXTR agonist 1 and V1aR counter 2.
CCC(C(=O)NCc1ccncc1)c1ccccc1 (stereo unspecified) was read as OX1R antag-1 -8, OX1R antag-2 5, CHO parental Ca -7, OXTR potentiate 2, OXTR agonist 0 and V1aR counter 1.
`Cc1cc(C)c(NC(=O)CSc2nnc(CNC(=O)c3ccco3)o2)c(C)c1` gave OX1R antag-1 -24, OX1R antag-2 11, CHO parental Ca -18, OXTR potentiate -7, OXTR agonist -1 and V1aR counter 0.
`CC[n+]1cc(-c2ccccc2)nc(N2CCOCC2)n1` gave OX1R antag-1 3, OX1R antag-2 51*, CHO parental Ca -5, OXTR potentiate -9, OXTR agonist 0 and V1aR counter 0.
`CCN1/C(=C\C(=S)Nc2ccccc2)Sc2ccccc21` gave OX1R antag-1 -27, OX1R antag-2 10, CHO parental Ca -9, OXTR potentiate -3, OXTR agonist 1 and V1aR counter 1.
Cc1cc(C(=O)Cn2nc(C(=O)O)c3ccccc3c2=O)c(C)n1CCc1ccc(Cl)cc1 was read as OX1R antag-1 13, OX1R antag-2 49*, CHO parental Ca -15, OXTR potentiate -19, OXTR agonist -2 and V1aR counter -1.
CC(=O)n1c2ccccc2c2nc3ccccc3nc21 was read as OX1R antag-1 -28, OX1R antag-2 5, CHO parental Ca -4, OXTR potentiate -11, OXTR agonist 0 and V1aR counter 0.
For CC(=O)c1ccc(NC(=O)c2ccc3nc(-c4ccco4)c(-c4ccco4)nc3c2)cc1 the results were OX1R antag-1 -29, OX1R antag-2 36, CHO parental Ca -2, OXTR potentiate -7, OXTR agonist 1 and V1aR counter 0.
For COc1ccc(-c2n[nH]c(C(F)(F)F)c2-c2cc3ccccc3o2)c(O)c1 the results were OX1R antag-1 52*, OX1R antag-2 2, CHO parental Ca 78*, OXTR potentiate -12, OXTR agonist 2 and V1aR counter 0.
Screening COc1cccc(CN(C)C(=O)c2ccc(OCC(=O)Nc3cccc(C(F)(F)F)c3)c(OC)c2)c1 returned OX1R antag-1 52*, OX1R antag-2 38, CHO parental Ca 65*, OXTR potentiate -19, OXTR agonist 13 and V1aR counter 11.
COC(=O)c1ccc(/C=N/OCC(=O)NCCc2ccc(OC)c(OC)c2)cc1 was read as OX1R antag-1 2, OX1R antag-2 45*, CHO parental Ca -14, OXTR potentiate -12, OXTR agonist 2 and V1aR counter 4.
Cc1cc(Br)ccc1NC(=O)CNC(=O)CN1C(=O)NC2(CCCCCC2)C1=O was read as OX1R antag-1 -12, OX1R antag-2 38, CHO parental Ca -23, OXTR potentiate -2, OXTR agonist 0 and V1aR counter -1.
For CS(=O)(=O)c1cc([N+](=O)[O-])c(Sc2nc3ccccc3[nH]2)c([N+](=O)[O-])c1 the results were OX1R antag-1 22, OX1R antag-2 39*, CHO parental Ca 32*, OXTR potentiate -3, OXTR agonist 0 and V1aR counter 1.
CCOC(=O)c1c(-c2ccccc2)csc1NC(=O)CSc1nc(C)cc(C)n1 was read as OX1R antag-1 -4, OX1R antag-2 36, CHO parental Ca 37*, OXTR potentiate -10, OXTR agonist -3 and V1aR counter 0.
CC(=O)OCCN(C)c1cc(SC(C)C)c2nonc2c1[N+](=O)[O-] was read as OX1R antag-1 -21, OX1R antag-2 27, CHO parental Ca -1, OXTR potentiate -4, OXTR agonist 2 and V1aR counter 1.
`Cc1cc(C)n(CC(=O)N/N=C/c2ccc([N+](=O)[O-])s2)n1` gave OX1R antag-1 -10, OX1R antag-2 58*, CHO parental Ca -4, OXTR potentiate -9, OXTR agonist 0 and V1aR counter 0.
`Cc1cccc(N2CCN(S(=O)(=O)c3ccc4c(c3)CCC(=O)N4)CC2C)c1` (stereo unspecified) gave OX1R antag-1 -7, OX1R antag-2 27, CHO parental Ca 40*, OXTR potentiate -8, OXTR agonist 5 and V1aR counter 4.
